Laboratory results published in ChEMBL document CHEMBL1268949, “3D QSAR study, synthesis, and in vitro evaluation of (+)-5-FBVM as potential PET radioligand for the vesicular acetylcholine transporter (VAChT)” (Bioorg Med Chem, 2010).

Columns and labels:
[1] = biological target: T1, Vesicular acetylcholine transporter (Rattus norvegicus, UniProt Q62666); test: Displacement of (-)-[3H]vesamicol from rat VAChT expressed in rat PC12 cells after 60 mins; type: cell-based, PC-12
T1 sequence (Q62666 whole entry): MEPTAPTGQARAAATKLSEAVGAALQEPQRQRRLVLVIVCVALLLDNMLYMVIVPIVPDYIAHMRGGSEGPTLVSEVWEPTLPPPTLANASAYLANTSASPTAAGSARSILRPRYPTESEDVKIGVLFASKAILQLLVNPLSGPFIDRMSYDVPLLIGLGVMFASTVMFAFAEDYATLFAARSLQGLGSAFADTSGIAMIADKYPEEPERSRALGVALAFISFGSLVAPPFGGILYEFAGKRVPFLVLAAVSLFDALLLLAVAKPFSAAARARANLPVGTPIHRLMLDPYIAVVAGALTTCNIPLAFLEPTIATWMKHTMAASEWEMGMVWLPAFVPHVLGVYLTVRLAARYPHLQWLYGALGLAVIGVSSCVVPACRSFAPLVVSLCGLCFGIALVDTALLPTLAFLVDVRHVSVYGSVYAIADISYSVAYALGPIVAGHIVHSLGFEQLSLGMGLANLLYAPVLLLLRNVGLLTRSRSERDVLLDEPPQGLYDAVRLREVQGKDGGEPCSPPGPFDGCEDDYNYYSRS
Summary of the method: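 Displacement of (−)-[3H]vesamicol was run on homogenates of PC12 cells stably transfected with rat VAChT. (−)-Vesamicol in excess defined non-specific binding, and bound ligand was collected by filtration on a cell harvester. Triplicates, at least three times; IC50 by computational non-linear regression.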

[2] = biological target: Sigma non-opioid intracellular receptor 1 (Rattus norvegicus, UniProt Q9R0C9); test: Displacement of (-)-[3H]pentazocine from sigma 1 receptor in rat cortical membranes after 120 mins; type: cell membranes, Membrane
Chain of Sigma non-opioid intracellular receptor 1 (Q9R0C9 whole entry): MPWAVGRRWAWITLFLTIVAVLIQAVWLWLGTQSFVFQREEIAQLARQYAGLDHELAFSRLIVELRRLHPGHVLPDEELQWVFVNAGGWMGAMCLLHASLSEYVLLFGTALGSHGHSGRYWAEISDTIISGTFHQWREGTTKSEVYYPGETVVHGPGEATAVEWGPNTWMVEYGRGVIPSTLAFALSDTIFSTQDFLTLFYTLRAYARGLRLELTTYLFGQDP
Summary of the method: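 Radioligand displacement on rat cortical membrane homogenates with (−)-[3H]pentazocine (1070 GBq/mmol), in 50 mM TRIS–HCl pH 7.4 at room temperature. Each assay was run in triplicate at least three times, and IC50 was estimated by non-linear regression.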

[3] = species on record: Rattus norvegicus; test: Selectivity ratio of Ki for sigma 1 receptor in rat cortical membranes to Ki for rat VAChT; type: cell membranes; settings: Membrane
[4] = Displacement of (-)-[3H]DTG from sigma 2 receptor in rat liver membranes after 120 mins; type: cell membranes, Membrane

O[C@@H]1Cc2cccc(I)c2C[C@H]1N1CCC(c2ccccc2)CC1 (racemic)
Ki [1]: 15.8 nM
Ki [2]: 266 nM
Ratio Ki [3]: 17

O[C@H]1Cc2cccc(OCCF)c2C[C@@H]1N1CCC(c2ccccc2)CC1
Ki [1]: 56.9 nM
Ki [2]: 269 nM
Ratio Ki [3]: 4.7

Nc1cccc2c1CC(N1CCC(c3ccccc3)CC1)C(O)C2 (racemic)
Ki [1]: 40.6 nM
Ki [2]: 652 nM
Ratio Ki [3]: 16

O[C@H]1Cc2cccc(F)c2C[C@@H]1N1CCC(c2ccccc2)CC1
Ki [1]: 6.95 nM
Ki [2]: 38.1 nM
Ki [4]: 526 nM
Ratio Ki [3]: 5.48

OC1Cc2cccc(F)c2CC1N1CCC(c2ccccc2)CC1 (racemic)
Ki [1]: 10.9 nM
Ki [2]: 13.2 nM
Ki [4]: 229 nM
Ratio Ki [3]: 1.21

O[C@@H]1Cc2cccc(F)c2C[C@H]1N1CCC(c2ccccc2)CC1
Ki [1]: 3.68 nM
Ki [2]: 3.57 nM
Ki [4]: 252 nM
Ratio Ki [3]: 0.97

O[C@@H]1Cc2cccc(OCCF)c2C[C@H]1N1CCC(c2ccccc2)CC1
Ki [1]: 19.6 nM
Ki [2]: 209 nM
Ratio Ki [3]: 10.7
